For data set [1], the species on record is Homo sapiens. Nature of the data set: Adsorbed radiation dose value was calculated to human ovaries. In kind it is functional, Female gonad. The gist of the method: (§1)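 Human absorbed dose (rd/mCi) estimated from rat tissue distribution data re-expressed as percent kilogram dose per gram. Fraction of injected dose per human organ = (% kg dose/g × organ weight)/(kg body weight of man × 100). Cumulated activities were derived from these fractions and organ half-times, then combined with Sn-117m S values (rd/μCi-h).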

Data set [2] is filed under the species Homo sapiens. The data set is described as follows: Adsorbed radiation dose value was calculated to human spleen. In kind it is functional. The essentials:
as §1

The species entered for data set [3] is Homo sapiens. The data set is described as follows: Adsorbed radiation dose value was calculated to human liver. In kind it is functional. The gist of the method: as §1
For data set [4], the species on record is Homo sapiens. Nature of the data set: Adsorbed radiation dose value was calculated to human total body. In kind it is functional. The gist of the method:
as §1

The species named for data set [5] is Homo sapiens. The data set is described as follows: Adsorbed radiation dose value was calculated to human adrenal. In kind it is functional. The gist of the method: as §1
Data set [6] is filed under the species Homo sapiens. Nature of the data set: Adsorbed radiation dose value was calculated to human lungs. In kind it is functional. The gist of the method:
as §1

Data set [7] relates to Rattus norvegicus. Nature of the data set: Tested for distribution of radioactivity in female rat tissue at 21 day after intravenous administration in adrenal. In kind it is ADME, organism-based. The following applies: in vivo, 504 h. The essentials:
(§2)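 Rat tissue distribution followed intravenous injection of the tin-117m-labeled steroid into female rats. Adrenals, blood, kidneys, liver and ovaries were counted at the stated day. Values are percent dose/gram, given as the mean and range for three female rats.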

In data set [8] the test system is Rattus norvegicus. The data set is described as follows: Tested for distribution of radioactivity in female rat tissue at 21 day after intravenous administration in ovaries. Conditions: in vivo, 504 h. In kind it is ADME, organism-based. The essentials: as §2
For data set [9], the system named is Rattus norvegicus. Nature of the data set: Tested for distribution of radioactivity in female rat tissue at 7 day after intravenous administration in adrenal. In kind it is ADME, organism-based. Conditions: in vivo, 168 h. The gist of the method: as §2
The test system of data set [10] is Rattus norvegicus. Nature of the data set: Tested for distribution of radioactivity in female rat tissue at 3 day after intravenous administration in adrenal. In kind it is ADME, organism-based. The following applies: in vivo, 72 h. The essentials: as §2
For data set [11], the system named is Rattus norvegicus. The data set is described as follows: Tested for distribution of radioactivity in female rat tissue at 7 day after intravenous administration in liver. Conditions: in vivo, 168 h. In kind it is ADME, organism-based. The essentials:
as §2

Data set [12] deals with Rattus norvegicus. The data set is described as follows: Tested for distribution of radioactivity in female rat tissue at 21 day after intravenous administration in kidney. In kind it is ADME, organism-based. The following applies: in vivo, 504 h. The essentials:
as §2

The subject of data set [13] is Rattus norvegicus. The data set is described as follows: Tested for distribution of radioactivity in female rat tissue at 3 day after intravenous administration in kidney. The following applies: in vivo, 72 h. In kind it is ADME, organism-based. The gist of the method: as §2
Data set [14] relates to Rattus norvegicus. The data set is described as follows: Tested for distribution of radioactivity in female rat tissue at 14d ay after intravenous administration in kidney. In kind it is ADME, organism-based. Conditions: in vivo. The gist of the method: as §2
Data set [15] concerns Rattus norvegicus. Nature of the data set: Tested for distribution of radioactivity in female rat tissue at 14d ay after intravenous administration in adrenal. In kind it is ADME, organism-based. The following applies: in vivo. The essentials:
as §2

For data set [16], the system named is Rattus norvegicus. The data set is described as follows: Tested for distribution of radioactivity in female rat tissue at 3 day after intravenous administration in ovaries. In kind it is ADME, organism-based. Conditions: in vivo, 72 h. The gist of the method:
as §2

Data set [17] has as its system Rattus norvegicus. The data set is described as follows: Tested for distribution of radioactivity in female rat tissue at 7 day after intravenous administration in kidney. In kind it is ADME, organism-based. The following applies: in vivo, 168 h. The essentials:
as §2

For data set [18], the system named is Rattus norvegicus. The data set is described as follows: Tested for distribution of radioactivity in female rat tissue at 7 day after intravenous administration in blood. Conditions: in vivo, 168 h. In kind it is ADME, organism-based. The essentials:
as §2

Data set [19] concerns Rattus norvegicus. The data set is described as follows: Tested for distribution of radioactivity in female rat tissue at 21 day after intravenous administration in blood. In kind it is ADME, organism-based. Conditions: in vivo, 504 h. The gist of the method: as §2
Data set [20] has as its system Rattus norvegicus. The data set is described as follows: Tested for distribution of radioactivity in female rat tissue at 3 day after intravenous administration in liver. In kind it is ADME, organism-based. The following applies: in vivo, 72 h. The gist of the method:
as §2

Data set [21] deals with Rattus norvegicus. The data set is described as follows: Tested for distribution of radioactivity in female rat tissue at 14d ay after intravenous administration in liver. The following applies: in vivo. In kind it is ADME, organism-based. The essentials:
as §2

The test system of data set [22] is Rattus norvegicus. The data set is described as follows: Tested for distribution of radioactivity in female rat tissue at 14d ay after intravenous administration in blood. In kind it is ADME, organism-based. The following applies: in vivo. The essentials: as §2
For data set [23], the system named is Rattus norvegicus. The data set is described as follows: Tested for distribution of radioactivity in female rat tissue at 7 day after intravenous administration in ovaries. In kind it is ADME, organism-based. Conditions: in vivo, 168 h. The essentials: as §2
Data set [24] deals with Rattus norvegicus. The data set is described as follows: Tested for distribution of radioactivity in female rat tissue at 3 day after intravenous administration in blood. Conditions: in vivo, 72 h. In kind it is ADME, organism-based. The gist of the method:
as §2

The test system of data set [25] is Rattus norvegicus. Nature of the data set: Tested for distribution of radioactivity in female rat tissue at 14d ay after intravenous administration in ovaries. The following applies: in vivo. In kind it is ADME, organism-based. The gist of the method:
as §2

Data set [26] in a line: It is the ratio of adrenal to blood measured on day 14 after iv administration in rat. In kind it is functional, organism-based. The gist of the method:
(§3)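 Female rats received an intravenous injection of the tin-117m-labeled steroid. Adrenal/blood and adrenal/liver ratios were calculated from percent dose per gram of tissue at the stated day after injection.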

A short description of data set [27]: It is the ratio of adrenal to liver measured on day 3 after iv administration in rat. In kind it is functional, organism-based. The gist of the method: as §3
Data set [28] is described as follows: It is the ratio of adrenal to liver measured on day1 after iv administration in rat. In kind it is functional, organism-based. The gist of the method:
as §3

Data set [29] can be described thus: It is the ratio of adrenal to blood measured on day 21 after iv administration in rat. In kind it is functional, organism-based. The gist of the method: as §3
A short description of data set [30]: It is the ratio of adrenal to liver measured on day 14 after iv administration in rat. In kind it is functional, organism-based. The essentials: as §3
In data set [31] the test system is Rattus norvegicus. Nature of the data set: Adrenal Uptake was determined on day1 after iv administration into rat. In kind it is functional, organism-based. The gist of the method: (§4)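 The tin-117m-labeled steroid was injected intravenously into female rats. Adrenal glands were taken at the stated day after injection, up to 21 days. Radioactivity was reported as percent of injected dose, given as the mean and range.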

Data set [32] has as its system Rattus norvegicus. Nature of the data set: Adrenal Uptake was determined on day 21 after iv administration into rat. In kind it is functional, organism-based. The gist of the method:
as §4

For data set [33], the system named is Rattus norvegicus. Nature of the data set: Adrenal Uptake was determined on day 14 after iv administration into rat. In kind it is functional, organism-based. The gist of the method:
as §4

Data set [34] can be described thus: It is the ratio of adrenal to blood measured on day1 after iv administration in rat. In kind it is functional, organism-based. The essentials:
as §3

Data set [35] in a line: It is the ratio of adrenal to liver measured on day 7 after iv administration in rat. In kind it is functional, organism-based. The essentials: as §3
In data set [36] the test system is Rattus norvegicus. The data set is described as follows: Adrenal Uptake was determined on day 7 after iv administration into rat. In kind it is functional, organism-based. The gist of the method:
as §4

Data set [37] in a line: It is the ratio of adrenal to blood measured on day 7 after iv administration in rat. In kind it is functional, organism-based. The gist of the method:
as §3

Data set [38] can be described thus: It is the ratio of adrenal to liver measured on day 21 after iv administration in rat. In kind it is functional, organism-based. The essentials: as §3
Data set [39] can be described thus: It is the ratio of adrenal to blood measured on day 3 after iv administration in rat. In kind it is functional, organism-based. The essentials: as §3
The test system of data set [40] is Rattus norvegicus. The data set is described as follows: Adrenal Uptake was determined on day 3 after iv administration into rat. In kind it is functional, organism-based. The essentials:
as §4

The species named for data set [41] is Homo sapiens. Nature of the data set: Adsorbed radiation dose value was calculated to human body. In kind it is functional, organism-based. The gist of the method: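 Rat tissue distribution data were converted to percent kilogram dose per gram. The fraction of injected dose in each human organ was taken as (% kg dose/g × organ weight)/(kg body weight × 100). Cumulated activities came from these fractions and organ half-times. Sn-117m S values (rd/µCi-h) then gave the absorbed dose in rd/mCi.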

Regarding `CC(C)[Te]CCC(C)C1CC[C@H]2[C@@H]3CC[C@H]4CC(O)CCC4(C)[C@H]3CCC12C` (some centres not stated), the Dose in the data set listed under Homo sapiens [1] is 8 rd mCi-1; in the data set filed under Homo sapiens [2], 1.4 rd mCi-1; in the data set listed under Homo sapiens [3], 1.6 rd mCi-1; in the data set listed under Homo sapiens [4], 0.8 rd mCi-1; in the data set filed under Homo sapiens [5] it was 98 rd mCi-1; in the data set listed under Homo sapiens [6], 1.3 rd mCi-1.

For `CC(C)[Te]CCCC(C)C1CCC2C3CC=C4CC(O)CCC4(C)C3CCC12C` (configuration not stated), the Dose in the data set filed under Homo sapiens [1] is 13 rd mCi-1; in the data set listed under Homo sapiens [2], 34 rd mCi-1; in the data set filed under Homo sapiens [3], 2 rd mCi-1; in the data set listed under Homo sapiens [4], 1.4 rd mCi-1; in the data set listed under Homo sapiens [5], 210 rd mCi-1; in the data set filed under Homo sapiens [6], 1.9 rd mCi-1.

Turning to Stannanyl complex [listing 1 of 2 here], the Dose/g in the data set on Rattus norvegicus [7] came to 2.33%; in the data set on Rattus norvegicus [8], 1.26%; with Rattus norvegicus [9], 19.37%; in the data set with Rattus norvegicus [10] it was 50.88%; in the data set on Rattus norvegicus [11], 0.44%; in the data set on Rattus norvegicus [12], 0.26%. Besides, the Dose/g with Rattus norvegicus [13] is given as 0.79%; in the data set with Rattus norvegicus [14] it was 0.38%; in the data set with Rattus norvegicus [15] it was 7.46%; with Rattus norvegicus [16], 10.99%; with Rattus norvegicus [17] it was 0.54%; with Rattus norvegicus [18], 0.19%. Also, the Dose/g in the data set with Rattus norvegicus [19] turned out to be 0.1%; in the data set on Rattus norvegicus [20], 2.13%; with Rattus norvegicus [21] it was 0.2%; in the data set on Rattus norvegicus [22] it was 0.15%; in the data set on Rattus norvegicus [23], 4.9%; with Rattus norvegicus [24], 0.8%. Also, in the data set with Rattus norvegicus [25], the Dose/g is 2.53%.

For the molecule Stannanyl complex [listing 2 of 2 here], the Dose in the data set filed under Homo sapiens [1] (Female gonad) is 4.4 rd mCi-1; in the data set listed under Homo sapiens [2] it was 7.7 rd mCi-1; in the data set filed under Homo sapiens [3] it was 5.3 rd mCi-1; in the data set listed under Homo sapiens [5], 83 rd mCi-1; in the data set filed under Homo sapiens [6], 4.1 rd mCi-1; in the data set filed under Homo sapiens [41] it was 0.77 rd mCi-1. Also, the Ratio in data set [26] is 49.7; in [27], 23.9; in [28], 9.1; in data set [29], 23.3; in data set [30] it was 37.3; in data set [34], 33.7. Moreover, the Ratio in [35] was determined as 44; in [37], 102; in data set [38] it was 16.6; in data set [39], 63.6. In addition, the Adrenal uptake with Rattus norvegicus [31] was found to be 2.51; in the data set on Rattus norvegicus [32], 0.16; in the data set with Rattus norvegicus [33], 0.34; with Rattus norvegicus [36], 1.1; in the data set with Rattus norvegicus [40], 2.86.

(Values after ChEMBL document CHEMBL1122383, “Potential tissue-imaging agents: 23-(trimethyl [117mSn]stannyl)-24-nor-5 alpha-cholan-3 beta-ol” (J Med Chem, 1983).)
